Reference: ChEMBL document CHEMBL1126569, “Nucleosides and nucleotides. 123. Synthesis of 1-(2-deoxy-2-isocyano-beta-D-arabinofuranosyl)cytosine and related nucleosides as potential antitumor agents” (J Med Chem, 1993)

Tests used:
[1] = tested on: Mus musculus; assay: Tested for in vivo antitumor activity against Lewis Lung Carcinoma cell line in mice and tumor weight change at 200 mg/Kg per day; format: functional
Summary of the method: (§1)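 A 2-mm cube of LLC was implanted s.c. in the backs of 9-week-old male BDF1 mice on day 0, with 7 mice per dose group. Drug in saline was given i.p. once daily on days 1–5 at 0.1 mL/10 g body weight. Tumor weight was measured on day 17. Percent inhibition compares the mean tumor weight of treated mice with vehicle-only controls.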

[2] = tested on: Mus musculus; assay: Mean body weight change on 17th day at a dose of 100 mg/kg/day; format: functional
Summary of the method: (§2)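 LLC fragments were implanted s.c. into male BDF1 mice aged 9 weeks on day 0, with seven animals per dose. Drug dissolved in saline was given intraperitoneally once a day for 5 days, days 1–5. Mean body weight change was recorded on day 5 and on day 17 and compared with saline-vehicle controls.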

[3] = tested on: Mus musculus; assay: Mean body weight change on 5th day at a dose of 100 mg/kg/day; format: functional; summary of the method: as §2
[4] = tested on: KB; assay: Tested in vitro for cytotoxicity against KB human oral epidermoid carcinoma cell line; format: functional, cell-based
Summary of the method: (§3)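 Cells were grown in RPMI 1640 with 10% FCS, and the L1210 medium also had 2-mercaptoethanol added. Compound was dissolved in Ca/Mg-free Dulbecco's PBS or saline, diluted in culture medium and applied for 72 h in a CO2 incubator. Cells were fixed in 0.1% glutaraldehyde and stained with 0.01% crystal violet. Dye was extracted in 50% EtOH–25 mM NaH2PO4 and OD read. IC50 is the concentration giving 50% reduction of optical density.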

[5] = tested on: Mus musculus; assay: Tested in vivo for antitumor activity against Lewis Lung Carcinoma cell line in mice and tumor weight change at 100 mg/Kg per day; format: functional; summary of the method: as §1
[6] = tested on: L1210; assay: Tested in vitro for cytotoxicity against leukemia L1210 cell line in mouse; format: functional, cell-based; summary of the method: as §3
[7] = tested on: Lewis lung carcinoma cell line; assay: Tested in vitro for cytotoxicity against LLC Lewis lung carcinoma cell line; format: functional, cell-based; conditions: Mus musculus; summary of the method: as §3
[8] = tested on: Mus musculus; assay: In vivo percent inhibition of Lewis Lung Carcinoma cell line in mice at 200 mg/Kg per day (p<0.001) compared with ara-C; format: functional; summary of the method: as §1
[9] = tested on: Mus musculus; assay: Mean body weight change on 17th day at a dose of 200 mg/kg/day; format: functional; summary of the method: as §2
[10] = tested on: Mus musculus; assay: Mean body weight change on 5th day at a dose of 200 mg/kg/day; format: functional; summary of the method: as §2
[11] = tested on: KATO III stomach cancer cell line; assay: Tested in vitro for cytotoxicity against KATO III human stomach adenocarcinoma cell line; format: functional, cell-based; summary of the method: as §3
[12] = tested on: Mus musculus; assay: In vivo percent inhibition of Lewis Lung Carcinoma cell line in mice at 100 mg/Kg per day (p<0.001) compared with ara-C; format: functional; summary of the method: as §1
[13] = tested on: KB; assay: tested in vitro for cytotoxicity against KB human oral epidermoid carcinoma cell line; format: functional, cell-based; summary of the method: as §3
[14] = tested on: KATO III stomach cancer cell line; assay: tested for in vitro cytotoxicity against KATO III human stomach adenocarcinoma cell line; format: functional, cell-based; summary of the method: as §3
[15] = tested on: L1210; assay: tested in vitro for cytotoxicity against L1210 leukemia cell line in mouse; format: functional, cell-based; summary of the method: as §3
[16] = tested on: Lewis lung carcinoma cell line; assay: tested for in vitro cytotoxicity against LLC Lewis lung carcinoma cell line; format: functional, cell-based; conditions: Mus musculus; summary of the method: as §3
[17] = tested on: L1210; assay: Tested in vitro for cytotoxicity against L1210 leukemia cell line in mouse
[18] = tested on: Mus musculus; assay: In vivo percent inhibition of Lewis Lung Carcinoma cell line in mice drug at 200 mg/Kg per day (p<0.001) compared with NCDAC; format: functional; summary of the method: as §1
[19] = tested on: KB; assay: Tested for in vitro cytotoxicity against KB human oral epidermoid carcinoma cell line; format: functional, cell-based; summary of the method: as §3
[20] = tested on: Mus musculus; assay: In vivo percent inhibition of Lewis Lung Carcinoma cell line in mice at 100 mg/Kg per day (p<0.001) compared with NCDAC; format: functional; summary of the method: as §1
[21] = tested on: KATO III stomach cancer cell line; assay: Tested for in vitro cytotoxicity against KATO III human stomach adenocarcinoma cell line; format: functional, cell-based; summary of the method: as §3
[22] = tested on: Mus musculus; assay: Tested for in vivo antitumor activity against Lewis Lung Carcinoma cell line in mice and tumor weight change at 100 mg/Kg per day; format: functional; summary of the method: as §1
[23] = tested on: Lewis lung carcinoma cell line; assay: Tested for in vitro cytotoxicity against LLC Lewis lung carcinoma cell line; format: functional, cell-based; conditions: Mus musculus; summary of the method: as §3

[C-]#[N+][C@@H]1[C@H](n2ccc(N)nc2=O)OC(CO)[C@@H]1O (stereo partly drawn)
Tumor weight [1]: 1.09 g | Weight change [2]: 2 | Weight change [3]: 0.4 | IC50 [4]: 7.9 µM | Tumor weight [5]: 1.08 g | IC50 [6]: 12.6 µM | IC50 [7]: 4.9 µM | Inhibition ratio [8]: 60.6% | Weight change [9]: 2.1 | Weight change [10]: 0.2 | IC50 [11]: 90 µM | Inhibition ratio [12]: 61%

[C-]#[N+][C@@H]1[C@H](n2ccc(=O)[nH]c2=O)OC(CO)[C@@H]1O (stereo partly drawn)
IC50 [13]: 36.8 µM | IC50 [14]: > 100 µM | IC50 [15]: 34 µM | IC50 [16]: > 100 µM

Nc1ccn([C@@H]2O[C@H](CO)[C@@H](O)[C@@H]2O)c(=O)n1 [CYTARABINE]
Tumor weight [1]: 0.34 g | IC50 [17]: 0.12 µM | Inhibition ratio [18]: 87.7% | IC50 [19]: 0.64 µM | Inhibition ratio [20]: 83% | Weight change [2]: 0.8 | Weight change [3]: -0.4 | IC50 [21]: 0.3 µM | Weight change [9]: 0.7 | Weight change [10]: -0.1 | Tumor weight [22]: 0.47 g | IC50 [23]: 5.6 µM
